Reference: ChEMBL document CHEMBL3739331, “Synthesis and Bioactivities of Kanamycin B-Derived Cationic Amphiphiles” (J Med Chem, 2015)
≈ marks a conversion by molar mass, not a printed value. Calls of active or inactive are those of the source. The rule behind the calls is not given here.

Tests used:
Aspergillus nidulans = assay: Antifungal activity against Aspergillus nidulans ATCC 38163 after 48 hrs by microbroth dilution method; format: functional; settings: ATCC 38163, 48 h
Method in brief: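 Filamentous fungus MIC by broth microdilution, run in duplicate. All compounds are read as MIC-0 (complete inhibition).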

[1] = tested on: Bacillus subtilis subsp. subtilis str. 168; assay: Activity of Bacillus subtilis 168 APH(2'')-1a assessed as compound phosphorylation activity by Ellman's method
Candida albicans [2] = assay: Antifungal activity against azole-resistant Candida albicans MYA-1003 after 48 hrs by microbroth dilution method; format: functional; settings: MYA-1003, 48 h
Method in brief: (§1)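 Yeast MIC by broth microdilution, run in duplicate. The aminoglycoside compounds are read as MIC-0 (complete inhibition). Azoles are read as MIC-2 (50% inhibition).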

Salmonella enterica = assay: Antibacterial activity against Salmonella enterica ATCC 14028 by microdilution method; format: functional
Method in brief: (§2)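 Broth microdilution MIC against the named bacterial strain, reported in μg/mL; each determination run at least in duplicate.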

Enterococcus = assay: Antibacterial activity against vancomycin-resistant Enterococcus by microdilution method; format: functional
Method in brief: (§3)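 Broth microdilution MIC, in μg/mL, against a panel of Gram-positive and Gram-negative strains. Run at least in duplicate.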

Listeria monocytogenes = assay: Antibacterial activity against Listeria monocytogenes ATCC 19115 by microdilution method; format: functional; method in brief: as §2
Staphylococcus aureus [3] = assay: Antibacterial activity against methicillin-resistant Staphylococcus aureus by microdilution method; format: functional; method in brief: as §3
Bacillus subtilis = assay: Antibacterial activity against Bacillus subtilis 168 by microdilution method; format: functional; settings: subsp. subtilis str. 168; method in brief: as §2
Candida albicans [4] = assay: Antifungal activity against azole-susceptible Candida albicans ATCC MYA-2310 after 48 hrs by microbroth dilution method; format: functional; settings: ATCC MYA-2310, 48 h; method in brief: as §1
Pseudomonas aeruginosa = assay: Antibacterial activity against Pseudomonas aeruginosa ATCC 27853 by microdilution method; format: functional; method in brief: as §2
Staphylococcus aureus [5] = assay: Antibacterial activity against Staphylococcus aureus NRS22 (USA 600) by microdilution method; format: functional; method in brief: as §2
Candida albicans [6] = assay: Antifungal activity against azole-resistant Candida albicans ATCC 10231 after 48 hrs by microbroth dilution method; format: functional; settings: ATCC 10231, 48 h; method in brief: as §1
Staphylococcus aureus [7] = assay: Antibacterial activity against Staphylococcus aureus NRS385 (USA 300) by microdilution method; format: functional; method in brief: as §3
Candida albicans [8] = assay: Antifungal activity against azole-resistant Candida albicans ATCC 90819 after 48 hrs by microbroth dilution method; format: functional; settings: ATCC 90819, 48 h; method in brief: as §1
Enterobacter cloacae = assay: Antibacterial activity against Enterobacter cloacae ATCC 13047 by microdilution method; format: functional; method in brief: as §2
Candida albicans [9] = assay: Antifungal activity against azole-resistant Candida albicans MYA-1237 after 48 hrs by microbroth dilution method; format: functional; settings: MYA-1237, 48 h; method in brief: as §1
[10] = Activity of AAC(6')-1e/APH(2'')-1a (unknown origin) assessed as compound acetylation activity by Ellman's method
Staphylococcus aureus [11] = assay: Antibacterial activity against Staphylococcus aureus NRS383 (USA 200) by microdilution method; format: functional; method in brief: as §2
[12] = Activity of AAC(3)-4 (unknown origin) assessed as compound acetylation activity by Ellman's method
[13] = tested on: Mycobacterium tuberculosis; assay: Activity of Mycobacterium tuberculosis Eis assessed as compound acetylation activity by Ellman's method
Serratia marcescens = assay: Activity of Serratia marcescens AAC(6')-2d assessed as compound acetylation activity by Ellman's method
Staphylococcus aureus [14] = assay: Antibacterial activity against Staphylococcus aureus ATCC 29213 by microdilution method; format: functional; method in brief: as §2
Staphylococcus aureus [15] = assay: Antibacterial activity against Staphylococcus aureus NRS382 (USA 100) by microdilution method; format: functional; method in brief: as §2
[16] = tested on: Mycobacterium tuberculosis; assay: Activity of Mycobacterium tuberculosis AAC(2')-1c assessed as compound acetylation activity by Ellman's method
Candida albicans [17] = assay: Antifungal activity against azole-susceptible Candida albicans ATCC MYA-2876 after 48 hrs by microbroth dilution method; format: functional; settings: ATCC MYA-2876, 48 h; method in brief: as §1
Candida albicans [18] = assay: Antifungal activity against azole-resistant Candida albicans ATCC 64124 after 48 hrs by microbroth dilution method; format: functional; settings: ATCC 64124, 48 h; method in brief: as §1
Acinetobacter baumannii = assay: Antibacterial activity against Acinetobacter baumannii ATCC 19606 by microdilution method; format: functional; method in brief: as §2
Escherichia coli = assay: Antibacterial activity against Escherichia coli MC1061 by microdilution method; format: functional; method in brief: as §3
Klebsiella pneumoniae = assay: Antibacterial activity against Klebsiella pneumoniae ATCC 27736 by microdilution method; format: functional; method in brief: as §2
[19] = tested on: Staphylococcus epidermidis; assay: Antibacterial activity against Staphylococcus epidermidis ATCC 12228 by microdilution method; format: functional; method in brief: as §2
[20] = Hemolytic activity against mouse RBC at 100 to 500 ug/ml after 60 mins; format: ADME, cell-based; settings: erythrocyte, 1 h
A549 = assay: Cytotoxicity against human A549 cells after 24 hrs by resazurin assay; format: cell-based; settings: human, a549, 24 h
[21] = tested on: Mycolicibacterium smegmatis; assay: Antibacterial activity against Mycobacterium smegmatis MC2 155 by microdilution method; format: functional; settings: str. MC2 155; method in brief: as §3
[22] = Cytotoxicity against human BEAS2B cells after 24 hrs by resazurin assay; format: cell-based, BEAS-2B; settings: human, beas-2b
Candida albicans [23] = assay: Antifungal activity against azole-resistant Candida albicans ATCC 64124 at sub-MIC measured over 24 hrs by time-kill assay; format: functional, organism-based
Method in brief: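 Time-kill assay on C. albicans ATCC 64124 cultures exposed to test compound at 1/2 MIC, MIC and higher concentrations. Amphotericin B at 1 μg/mL and a no-drug culture serve as controls. CFU are counted at intervals over 24 h.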

`CCCCCCCCCCSC[C@H]1O[C@H](O[C@@H]2[C@@H](O)[C@H](O[C@H]3O[C@H](CN)[C@@H](O)C[C@H]3N)[C@@H](N)C[C@H]2N)[C@H](O)[C@@H](N)[C@@H]1O` showed an MIC (Aspergillus nidulans) of 62.5 µg/mL (≈ 100 µM).

With `CCCCCCCCCCCCCCS(=O)(=O)C[C@@H]1O[C@@H](O[C@@H]2[C@@H](O)[C@H](O[C@@H]3O[C@@H](CN)[C@H](O)[C@@H](O)[C@@H]3N)[C@@H](N)C[C@H]2N)[C@@H](O)[C@H](N)[C@H]1O` (stereo in doubt) the Activity [1] was “inactive”, the MIC (Candida albicans [2]) was 7.8 µg/mL (≈ 10.7 µM) and the MIC (Salmonella enterica) was 128 µg/mL (≈ 176 µM). The MIC (Enterococcus) was 32 µg/mL (≈ 44 µM), the MIC (Listeria monocytogenes) was 2 µg/mL (≈ 2.75 µM) and the MIC (Staphylococcus aureus [3]) was 128 µg/mL (≈ 176 µM). It also gave an MIC (Bacillus subtilis) greater than 128 µg/mL, an MIC (Candida albicans [4]) of 7.8 µg/mL (≈ 10.7 µM) and an MIC (Pseudomonas aeruginosa) of 32 µg/mL (≈ 44 µM). The MIC (Staphylococcus aureus [5]) was 64 µg/mL (≈ 87.9 µM), the MIC (Candida albicans [6]) was 3.9 µg/mL (≈ 5.36 µM) and the MIC (Staphylococcus aureus [7]) was 128 µg/mL (≈ 176 µM). For the same molecule, the MIC (Candida albicans [8]) was 7.8 µg/mL (≈ 10.7 µM), the MIC (Enterobacter cloacae) was greater than 128 µg/mL and the MIC (Aspergillus nidulans) was 1.95 µg/mL (≈ 2.68 µM). The MIC (Candida albicans [9]) was 7.8 µg/mL (≈ 10.7 µM), the Activity [10] was “inactive” and the MIC (Staphylococcus aureus [11]) was 128 µg/mL (≈ 176 µM). The Activity [12] was “inactive”, the Activity [13] was “inactive” and the Activity (Serratia marcescens) was “inactive”. For the same molecule, the MIC (Staphylococcus aureus [14]) was 128 µg/mL (≈ 176 µM), the MIC (Staphylococcus aureus [15]) was 64 µg/mL (≈ 87.9 µM) and the Activity [16] was “inactive”. For the same molecule, the MIC (Candida albicans [17]) was 3.9 µg/mL (≈ 5.36 µM), the MIC (Candida albicans [18]) was 3.9 µg/mL (≈ 5.36 µM) and the MIC (Acinetobacter baumannii) was greater than 128 µg/mL. It also gave an MIC (Escherichia coli) greater than 128 µg/mL, an MIC (Klebsiella pneumoniae) greater than 128 µg/mL and an MIC [19] greater than 128 µg/mL.

In the case of `CCCCCCCCSC[C@@H]1O[C@@H](O[C@@H]2[C@@H](O)[C@H](O[C@@H]3O[C@@H](CN)[C@H](O)[C@@H](O)[C@@H]3N)[C@@H](N)C[C@H]2N)[C@@H](O)[C@H](N)[C@H]1O` (stereo in doubt), the Activity [1] is reported as “inactive”, the MIC (Candida albicans [2]) is reported as greater than 125 µg/mL and the MIC (Salmonella enterica) is reported as greater than 128 µg/mL. For the same molecule, the Activity [20] was “Non-toxic”, the Activity (A549) was “Non-toxic” and the MIC (Enterococcus) was 128 µg/mL (≈ 209 µM). The MIC (Listeria monocytogenes) was 8 µg/mL (≈ 13.1 µM), the MIC (Staphylococcus aureus [3]) was 128 µg/mL (≈ 209 µM) and the MIC (Bacillus subtilis) was greater than 128 µg/mL. For the same molecule, the MIC (Candida albicans [4]) was greater than 125 µg/mL, the MIC (Pseudomonas aeruginosa) was 64 µg/mL (≈ 105 µM) and the MIC (Staphylococcus aureus [5]) was 64 µg/mL (≈ 105 µM). It also gave an MIC (Candida albicans [6]) greater than 125 µg/mL, an MIC (Staphylococcus aureus [7]) of 128 µg/mL (≈ 209 µM) and an MIC (Candida albicans [8]) greater than 125 µg/mL. For the same molecule, the MIC (Enterobacter cloacae) was greater than 128 µg/mL, the MIC (Aspergillus nidulans) was 15.6 µg/mL (≈ 25.5 µM) and the MIC (Candida albicans [9]) was greater than 125 µg/mL. For the same molecule, the Activity [10] was “inactive”, the MIC (Staphylococcus aureus [11]) was 64 µg/mL (≈ 105 µM) and the Activity [12] was “inactive”. The Activity [13] was “inactive”, the Activity (Serratia marcescens) was “inactive” and the MIC (Staphylococcus aureus [14]) was 64 µg/mL (≈ 105 µM). The MIC [21] was 64 µg/mL (≈ 105 µM), the MIC (Staphylococcus aureus [15]) was 128 µg/mL (≈ 209 µM) and the Activity [16] was “inactive”. For the same molecule, the MIC (Candida albicans [17]) was greater than 125 µg/mL, the MIC (Candida albicans [18]) was greater than 125 µg/mL and the MIC (Acinetobacter baumannii) was greater than 128 µg/mL. The Activity [22] was “Non-toxic”, the MIC (Escherichia coli) was greater than 128 µg/mL and the MIC (Klebsiella pneumoniae) was greater than 128 µg/mL. For the same molecule, the MIC [19] was greater than 128 µg/mL.

With `C[C@@H]1[C@H](O)[C@@H](C)/C=C/C=C/C=C/C=C/C=C/C=C/C=C/[C@H](O[C@@H]2O[C@H](C)[C@@H](O)[C@H](N)[C@@H]2O)C[C@@H]2O[C@](O)(C[C@@H](O)C[C@@H](O)[C@H](O)CC[C@@H](O)C[C@@H](O)CC(=O)O[C@H]1C)C[C@H](O)[C@H]2C(=O)O` [AMPHOTERICIN B] the Activity [20] was “Toxic” and the Activity (Candida albicans [23]) was “Active”.

With `NC[C@H]1O[C@H](O[C@H]2[C@H](O)[C@@H](O[C@H]3O[C@H](CO)[C@@H](O)[C@H](N)[C@H]3O)[C@H](N)C[C@@H]2N)[C@H](O)[C@@H](O)[C@@H]1O` [KANAMYCIN] the MIC (Salmonella enterica) was 16 µg/mL (≈ 33 µM), the MIC (Enterococcus) was greater than 128 µg/mL and the MIC (Listeria monocytogenes) was 128 µg/mL (≈ 264 µM). It also gave an MIC (Staphylococcus aureus [3]) of 128 µg/mL (≈ 264 µM), an MIC (Bacillus subtilis) of 2 µg/mL (≈ 4.13 µM) and an MIC (Pseudomonas aeruginosa) greater than 128 µg/mL. It also gave an MIC (Staphylococcus aureus [5]) greater than 128 µg/mL, an MIC (Staphylococcus aureus [7]) greater than 128 µg/mL and an MIC (Enterobacter cloacae) of 2 µg/mL (≈ 4.13 µM). It also gave an MIC (Staphylococcus aureus [11]) greater than 128 µg/mL, an MIC (Staphylococcus aureus [14]) greater than 128 µg/mL and an MIC [21] of no more than 0.25 µg/mL. For the same molecule, the MIC (Staphylococcus aureus [15]) was greater than 128 µg/mL, the MIC (Acinetobacter baumannii) was 4 µg/mL (≈ 8.26 µM) and the MIC (Escherichia coli) was 8 µg/mL (≈ 16.5 µM). It also gave an MIC (Klebsiella pneumoniae) of 16 µg/mL (≈ 33 µM) and an MIC [19] of 1 µg/mL (≈ 2.06 µM).

`CCCCCCCCCCCCSC[C@H]1O[C@H](O[C@@H]2[C@@H](O)[C@H](O[C@H]3O[C@H](CN)[C@@H](O)C[C@H]3N)[C@@H](N)C[C@H]2N)[C@H](O)[C@@H](N)[C@@H]1O` gave an MIC (Aspergillus nidulans) of 7.8 µg/mL (≈ 12 µM).
